Compound activity as filed in PubChem BioAssay.
sdo1 growth: growth rescue of sdo1-depleted yeast, primary screen, S. cerevisiae, bone marrow failure model | S. cerevisiae sdo1-depleted JHY4D growth rescue, OD600 30 h; stronger effect = higher value; pdr5 snq2 efflux-pump mutant strain | z-score at 10 µM | 0.21% of 140,000 active;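 active = z-score above 3 at both the 24 hr and the 30 hr optical density reads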;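 also: z-score against mean and SD of all compound wells on the same plate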
RAM network inh: inhibitors of the yeast RAM network, primary screen, dse1pr::URA3 reporter, 5-FOA selection; S. cerevisiae dse1pr::URA3 reporter, 5-FOA growth OD615, 2 d; analog-sensitive cbk1-as2 kinase mutant strain; inhibition, % at 50 µM; 1.8% of 190,000 active; AID 868, 2007;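 active = inhibition above a set limit, 3 SD over mean compound inhibition, cut at about 8.4% in these data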;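 also: 0% = DMSO-only wells with no growth and 100% = 10 µM 1-NA-PP1 full growth; inhibition rescues growth on 5-FOA so higher OD means more RAM inhibition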
Yeast lifespan up: compounds extending yeast replicative lifespan, primary screen, S. cerevisiae, OD615 | S. cerevisiae growth with nicotinamide; deaD strain in restrictive glucose medium | inhibition of the nicotinamide effect, % at 10 µM | 0.68% of 130,000 active | AID 775, 2007;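 active = inhibition above a set limit, placed 3 SD over the median of all compounds, cut at about 26% in these data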;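 also: 0% = nicotinamide-treated wells and 100% = cells grown without nicotinamide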
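assay system = DeaD-strain S. cerevisiae | measured by = absorbance at 615 nm | probe or stimulus = nicotinamide 1.5 mM | buffer or medium = CSMM-D glucose medium, restrictive | times = 48 h at 30 °C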
Yeast growth inh: growth inhibitors of yeast BB579 in restrictive medium, primary screen, yeast lifespan-shortening project, S. cerevisiae. OD615, 48 h. inhibition, % at 10 µM. 0.51% of 140,000 active;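 active = inhibition above a set limit, 3 SD over the mean compound inhibition, cut at about 44% in these data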
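Test system: Saccharomyces cerevisiae DeaD strain BB579, replicative lifespan model yeast | Buffer or medium: Restrictive CSMM-D medium | Doses: One dose, 10 µM compound with 0.25% DMSO | Incubation: 48 h exposure, 30 °C | Detection: Culture absorbance at 615 nm | Control set: Amphotericin B at 10 µg/mL as positive control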
Measles CPE: compounds protecting cells from measles virus cytopathic effect, primary screen, measles RdRp inhibitor project, single point, MLSMR library, absorbance; Measles virus-infected cells, CPE protection; protection (pct of control), % at 4 µM; 1.5% of 140,000 active; in the data active = protection mostly above about 24%, no sharp cut-off; inactive = mostly below about 26%
RAM 5-FOA: 5-FOA growth of efflux-deficient control yeast, dose response, counter-screen for RAM network inhibitor project, S. cerevisiae, OD615 | S. cerevisiae efflux-deficient reporter strain, 5-FOA growth OD615, 2 days | shares compounds with RAM network inh | 1,200 tested, under 10 active | max inhibition, %; call rule not given here;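 also: plate controls were vehicle for no effect and reference inhibitor for full effect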
* hit, by the source's call; · = no result shown; [ ] = another dose, or the depositor's remark. Compounds with a hit are over-represented: about 3.8% of the library has one in this group of screens.

SMILES	sdo1 growth	RAM network inh	Yeast lifespan up	Yeast growth inh	Measles CPE	RAM 5-FOA
COc1ccccc1Nc1nc2c(C)cccc2cc1C#N	-1.1	13.1*	1.8	-60.2	9.3	3.5
CC1CC2c3cccc(C(=O)O)c3C(=O)N2c2ccc(Cl)cc21 (stereo not given)	·	2.7	·	·	·	·
NS(=O)(=O)c1ccc(NC(=O)/C=C/c2cn(-c3ccccc3)nc2-c2cccc(Cl)c2)cc1	·	3.4	·	·	·	·
Cc1ccc(-c2cccc(C(=O)NCCc3ccccc3)n2)c2ccccc12	-0.78	13.8*	-0.4	-38.8	4.8	5.7
CCOP(=O)(OCC)c1nc(-c2cccc3ccccc23)oc1NCc1ccc(OC)cc1	·	12.9*	·	·	·	2.5
COc1ccc(S(=O)(=O)NCC(c2cccnc2)N2CCN(c3ccccc3OC)CC2)cc1C (stereo not given)	-0.42	-0.4	-17.3	-28.4	4.9	·
CCN(Cc1ccccc1)S(=O)(=O)c1ccc(S(=O)(=O)N(Cc2ccccn2)Cc2ccco2)cc1	-0.6	13.1*	-0.8	-23.5	9.4	1.8
CCN(c1ccccc1)S(=O)(=O)c1ccc(Cl)c(C(=O)NCCc2ccc(OC)cc2)c1	-0.35	12.3*	2.1	-14.6	4.0	2.6
CC(C)C(c1nnnn1Cc1ccccc1)N(Cc1ccco1)Cc1cccs1 (stereo not given)	-0.89	13.2*	-7.4	4.5	4.0	3.6
Cc1oc2ccc(OC(=O)COc3c(F)c(F)c(F)c(F)c3F)cc2c1C(=O)OC(C)C	0.67	13.3*	4.1	-26.2	12.5	2.1
Cc1cc(C)c(S(=O)(=O)NCc2ccc3c(c2)cc(C)n3C)c(C)c1	-0.35	13.7*	9.2	-42.8	14.7	2.3
O=C(c1cccs1)N(CC1CCCO1)c1nc(-c2ccccc2)cs1 (stereo not given)	0.45	16.1*	-8.7	-31.8	9.5	1.6
O=C(NN1CCOCC1)C12CC3CC(CC(C3)C1)C2	0.43	0.1	-3.1	-31.5	6.7	·
CC1CCCN(C(=O)C(C)Sc2nc(-c3ccccc3)cc(C(F)(F)F)n2)C1 (stereo not given)	-1.15	14.4*	20.3	-87.0	4.8	1.6
CCC(C)c1ccc(NC(=S)NCc2ccccc2OC)cc1 (stereo not given)	·	11.5*	·	·	·	7.3
CCN(CC)C(=O)c1sc(NC(=O)C(C)C)c(C#N)c1C	·	-0.2	·	·	·	·
Cc1ccc(-c2nc(N)c3c(-c4ccc(C)cc4)nn(C(C)(C)C)c3n2)cc1	-0.23	1.1	-4.2	-4.0	1.9	·
CCOc1ccc2nc(NC(=O)CSc3nc(-c4ccccc4)c(C#N)c(=O)[nH]3)sc2c1	·	14.1*	·	·	·	4.2
O=C(Cn1cc(C(=O)c2ccco2)c2ccccc21)NC1CCCCC1	·	11.6*	·	·	·	3.0
Cn1c(CNc2nc3ccccc3n2CCN2CCCCC2)nc2ccccc21	-0.18	0.6	-7.5	-68.8	3.0	·
Nc1nncn1C(=O)CCc1ccccc1	1.23	0.7	-14.2	13.9	10.8	·
CCCNC(=O)c1ccccc1NC(=O)c1ccc(CSc2ccccc2)cc1	-2.36	12.7*	-7.4	-20.8	8.8	4.9
Cc1ccc(C(=O)Nc2c(C)cc(-c3ccccc3)oc2=O)cc1	·	2.4	·	·	·	·
COc1cc(C2C(C(=O)c3ccco3)=C(O)C(=O)N2CCc2ccccc2)ccc1O (stereo not given)	-0.47	3.2	1.3	-18.7	3.1	·
CC(C)CC(=O)NC(=S)Nc1nc(-c2ccccc2)cs1	-0.35	12.7*	6.3	-5.7	5.7	1.8
SMILES	sdo1 growth	RAM network inh	Yeast lifespan up	Yeast growth inh	Measles CPE	RAM 5-FOA
Cc1ccc(C(=O)NNC(=O)CSc2n[nH]c(-c3cccnc3)n2)cc1	·	2.8	·	·	·	·
CCCC1S/C(=N/N=C/c2ccc(OC)cc2)N(Cc2ccccc2)C1=O (stereo not given)	-0.83	14.9*	1.9	-17.8	24.0	3.3
COc1ccc(-c2ccc(-c3noc(C4CCCCC4)n3)c(OC)n2)cc1	-0.5	15.8*	-13.2	-32.8	10.4	5.3
CCOc1ccc(Oc2ccccc2NC(=O)CCNC(C)=O)cc1	·	0.8	·	·	·	·
O=C1COc2ccc(C(=O)c3ccccc3C(=O)NCc3ccco3)cc2N1	0.75	-0.7	-9.1	-19.6	4.5	·
C/C(=N\NC(=S)NCc1ccccc1)c1ccc(C(C)(C)C)cc1	-1.2	11.5*	0.4	26.4	3.3	5.1
O=C1CC(C(=O)N(c2ccccc2)C(C(=O)NC2CCCC2)c2ccncc2)CS1 (stereo not given)	·	3.3	·	·	·	·
C=C(C)Cn1c(NCCOC)nc2c1c(=O)[nH]c(=O)n2C	1.05	-0.2	-2.9	-11.6	21.8	·
CCCCn1nnc(NC(=S)NC(=O)c2ccc(-c3cccc(Cl)c3Cl)o2)n1	-0.06	13.5*	7.6	-14.3	13.9	4.7
CCc1cccc(NC(=O)Cc2ccc([N+](=O)[O-])cc2)c1	0.38	0.0	-3.8	-5.0	5.8	·
Cc1ccc(-c2cccc(OC(=O)c3ccccc3F)c2)cc1	0.38	14.5*	-0.1	-28.9	4.5	2.9
C=CCN1C(=O)/C(=C/c2ccc(OC(C)=O)c(OCC)c2[N+](=O)[O-])SC1=S	·	11.6*	·	·	·	2.0
CCN(CC)c1ncnc2c1ncn2Cc1c(Cl)cccc1Cl	-2.35	0.5	·	-40.2	2.9	·
c1ccc2cc(Sc3ncnc4c3oc3ccccc34)ccc2c1	0.81	13.3*	-17.6	-29.0	7.2	3.8
CCOC(=O)c1cc(C#N)c(Oc2cccc(C(F)(F)F)c2)nc1-c1ccccc1	-0.01	12.7*	3.2	-15.6	5.2	1.9
CCCN(CCC)c1nc2ccccc2nc1C(C#N)C(=O)OC(C)COC (stereo not given)	-0.88[9.5 µM]	12.7*	13.9	-19.5	27.6	1.8
Cn1c(O)c(C=Nc2ccc(Br)cc2)sc1=O	·	2.8	·	·	·	·
Cc1nc2ccc(NC(=O)Cc3ccc4c(c3)OCCO4)cc2s1	-2.2	-1.0	-5.8	-58.2	9.8	·
CN(C)c1ccccc1C(=O)N1CCCC(C(=O)c2ccc3ccccc3c2)C1 (stereo not given)	·	0.0	·	·	·	·
O=C(CSc1ccc(Cl)cc1)Nc1ccccc1N1CCN(C(=O)c2ccccc2)CC1	-0.46	3.1	-3.7	-26.4	20.6	·
O=C(Cc1cn(Cc2cccc(Cl)c2)c2ccccc12)N1CCCCCC1	-0.25	2.9	4.2	-21.0	3.8	·
CCOc1ccc(NS(=O)(=O)c2ccc(NC(=S)NC(=O)CC(C)C)cc2)cc1	-1.16	12.1*	-6.9	-4.1	18.3	2.4
CCCN(N=Nc1cccc([N+](=O)[O-])c1)c1cccc([N+](=O)[O-])c1	-0.64	12.4*	-10.3	-42.8	3.8	3.0
O=C(CCc1ccc(CCC(=O)c2cccs2)s1)c1cccs1	0.34	16.7*	-10.6	-30.2	1.3	3.6
C/C(=N\NC(=S)NCc1ccccc1)c1ccccc1	-1.19	0.0	-1.7	-20.6	15.4	·
